In ChEMBL document CHEMBL1141385, “Lignans from Dysosma versipellis with inhibitory effects on prostate cancer cell lines” (J Nat Prod, 2007) one finds IC50 data, which are given here for six compounds.

For experiment [1], the system named is PC-3. Description: Cytotoxicity against androgen-independent human PC3 cells. The class given is cell-based. Put shortly: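 PC-3 (androgen-independent human prostate cancer) cells kept as monolayers in DMEM with 10% FBS, 2 mM L-glutamine, penicillin/streptomycin, 5% CO2. Plated at 3000 cells/well and left to attach overnight. Treated with compounds or DMSO vehicle for 48 h. Viability read by MTS (2–4 h, 37 °C) as absorbance at 490 nm. Run at least three times in triplicate.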

Experiment [2] deals with LNCaP. Description: Cytotoxicity against androgen sensitive human LNCaP cells. In kind it is cell-based. Put shortly:
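LNCaP (androgen-sensitive human prostate cancer) cells kept as monolayers in DMEM with 10% FBS, 2 mM L-glutamine, penicillin/streptomycin, 5% CO2. Seeded at 5000 cells/well, attached overnight, then exposed to compounds or DMSO vehicle for 48 h. MTS added for 2–4 h at 37 °C; formazan absorbance read at 490 nm. At least three experiments, each in triplicate.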

On to `COc1cc([C@@H]2c3cc4c(cc3[C@H](O)[C@H]3COC(=O)[C@H]23)OCO4)cc(OC)c1O`, for which the results for the half-maximal inhibitory concentration (IC50) in experiment [1] and in experiment [2] were 82 nM and 56 nM, respectively.

In the case of `COc1cc([C@@H]2c3cc4c(cc3C[C@H]3COC(=O)[C@@H]32)OCO4)cc(OC)c1O` [4'-DEMETHYLDEOXYPODOPHYLLOTOXIN], the half-maximal inhibitory concentration (IC50) in experiment [1] turned out to be 140 nM; in experiment [2], 150 nM.

On to `COc1cc([C@@H]2c3cc4c(cc3C[C@H]3COC(=O)[C@@H]32)OCO4)cc(OC)c1OC` [DESOXYPODOPHYLLOTOXIN], for which the half-maximal inhibitory concentration (IC50) was 32 nM in experiment [1] and 30 nM in experiment [2].

Consider `COc1cc2c(O)c3c(c(-c4ccc5c(c4)OCO5)c2cc1OC)C(=O)OC3` [DIPHYLLIN], for which the IC50 is 7200 nM in experiment [1] and 11500 nM in experiment [2].

In the case of `COc1cc(O)cc([C@@H](O)[C@@H]2CO[C@@H](c3ccc(O)c(OC)c3)[C@@H]2CO)c1` [DYSOSMAROL], the IC50 in experiment [1] and in experiment [2] was 16000 nM each time.

As to `COc1cc([C@@H]2c3cc4c(cc3[C@H](O)[C@H]3COC(=O)[C@H]23)OCO4)cc(OC)c1OC` [PODOFILOX], the half-inhibitory concentration (IC50) is 34 nM in experiment [1] and 31 nM in experiment [2].
